# Published values collected from several papers.
# Compare with care: the assays were run in different laboratories.
SMILES,target or system,test,test system,setting,endpoint,value
CN1CCN(c2nc(-c3ccccn3)nc3ccccc23)CC1,,metabolic stability,"mouse, liver microsomes",,microsomal CLint,19 µL/min/mg
Oc1c(Br)cc(Cl)c2cccnc12,,,"Sprague-Dawley rat, plasma","oral, 20 mg/kg",Vd/F,39.9 L/kg
O=C(Nc1cccc(-c2ncco2)c1)c1cc([N+](=O)[O-])c(F)cc1F,,metabolic stability,"CD-1 mouse, liver microsomes","1 µM, 1 h, pH 7.4",scaled CLint,2200 mL/min/kg
COc1ccc(CC(CC(=O)O)C(=O)O)cc1OC (stereo not drawn),Huh7.5,"cell growth or viability, MTT",,,CC50,> 5 mM
Fc1ccc(Nc2nc(-c3ccccn3)nc3ccccc23)cc1,,metabolic stability,"mouse, liver microsomes",,microsomal CLint,138 µL/min/mg
COC[C@@H](Cc1ccc(OC)c(OC)c1)[C@@H](COC)Cc1ccc(OC)c(OC)c1,Huh7.5,"cell growth or viability, MTT",,,CC50,5 mM
NC(=O)c1cnc2[nH]ccc2c1N[C@@H]1[C@@H]2CC3C[C@H]1C[C@@](O)(C3)C2,"ATP-binding cassette sub-family C member 4 (ABCC4, Homo sapiens, UniProt O15439)","transporter uptake, inhibitor, radiometric",Sf9,"100 µM, 5 min, pH 7, cell membranes",inhibition,< 50%
O=C(Nc1cncc(-c2nc3ccccc3o2)c1)c1cc([N+](=O)[O-])c(N2CCNCC2)cc1Cl,,metabolic stability,"CD-1 mouse, liver microsomes","1 µM, 1 h, pH 7.4",scaled CLint,10 mL/min/kg
CCn1cnc2c(=O)[nH]c(N)nc21.NCCNCCN.[Pt+2],CCRF-CEM,"cell growth or viability, WST-1",,,IC50,> 0.1 mM
